The nature of series [1]: Cytotoxicity against human MT4 cells after 96 hrs by MTT assay. Format: cell-based. As to conditions: MT4 cells. The method in brief:
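Exponentially growing MT-4 cells at 1 × 10^5 cells/mL in RPMI-1640 with 10% FCS, exposed to serial compound dilutions at 37 °C, 5% CO2. Viability by MTT after 96 h; CC50 is the concentration reducing viability of mock-infected cells by 50%.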

The test system of series [2] is Respiratory syncytial virus. The series can be described thus: Antiviral activity against RSV A2 infected in african green monkey Vero cells after 5 days by plaque reduction assay. Format: functional, organism-based. Conditions: human respiratory syncytial virus, A2, Vero, 120 h. The method in brief: (§1)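 Plaque reduction assay. Vero 76 cells at 2 × 10^5/well, grown overnight to confluence in D-MEM with 10% FBS. Infected 2 h with 50–100 PFU/well, unadsorbed virus removed. Overlay of D-MEM with 1% inactivated FBS and 0.75% methylcellulose, with or without serial compound dilutions. Incubated at 37 °C for 3 days (HSV-1 KOS, CVB-2 Ohio-1) or 5 days (RSV A2). Fixed and stained with crystal violet in 50% ethanol; plaques counted; EC50 by linear regression.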

The subject of series [3] is Poliovirus 1. Put plainly: Antiviral activity against Polio virus type1 Sabin strain Chat infected in african green monkey Vero cells after 2 days by plaque reduction assay. The format is functional, organism-based, Human poliovirus 1 strain Sabin. As to conditions: Enterovirus C, 48 h.
Series [4] deals with Bovine viral diarrhea virus 1. Put plainly: Antiviral activity against Bovine viral diarrhea virus NADL infected in MDBK cells assessed as protection from virus-induced cytopathogenicity after 3 to 4 days by MTT method. Format: functional, organism-based, Bovine viral diarrhea virus 1-NADL. Conditions: Bovine viral diarrhea virus isolates and strains, MDBK. The method in brief:
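Cytopathogenicity protection assay. MDBK cells at 3 × 10^4/well, grown overnight to confluence. Infected with BVDV NADL at m.o.i. 0.01 in MEM-E with 0.5% inactivated FBS, 1 mM Na pyruvate and 1% kanamycin. Serial compound dilutions added after 1 h. After 3–4 days at 37 °C, viability read by MTT; EC50 is the concentration giving 50% protection.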
A general note: Cytopathic effects are the visible damage that an infection or toxin causes in cultured cells.

Series [5] has as its system Human alphaherpesvirus 1. Put plainly: Antiviral activity against HSV1 KOS infected in african green monkey Vero cells after 3 days by plaque reduction assay. The format is functional, organism-based. As to conditions: Human alphaherpesvirus 1, KOS, 72 h. The essentials: as §1
(Plaque reduction counts the foci of infection that form in a cell layer.)

Series [6] can be described thus: Cytotoxicity against BHK cells after 48 to 96 hrs by MTT assay. The format is cell-based, Mesocricetus auratus. As to conditions: hamster. The method in brief:
(§2)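 Cell seeding: MDBK at 6 × 10^5 cells/mL in MEM-E with 10% horse serum and 1 mM Na pyruvate; BHK at 1 × 10^6 cells/mL in MEM-E with 10% FBS. Serial compound dilutions, 37 °C, 5% CO2. Viability of mock-infected cells by MTT after 48–96 h; CC50 is the concentration reducing viability by 50%.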
(In general: Formazan colour is commonly taken as a measure of viable cells.)

Series [7] concerns Coxsackievirus B2. The series can be described thus: Antiviral activity against Human coxsackievirus B2 Ohio-1 infected in african green monkey Vero cells after 3 days by plaque reduction assay. Format: functional, organism-based, Coxsackievirus B2 (strain Ohio-1). Conditions: Enterovirus B, Vero, 72 h. The method in brief: as §1
Series [8] has as its system Human immunodeficiency virus 1. Put plainly: Antiviral activity against HIV1 3B infected in human MT4 cells assessed as protection from virus-induced cytopathogenicity after 4 days by MTT method. Format: functional, organism-based. The essentials:
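MT-4 cells, 1 × 10^4/well in RPMI with or without serial compound dilutions, infected with HIV-1 IIIB, 100 CCID50 (m.o.i. 0.01). Protection from virus-induced cytopathogenicity read by MTT.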

A short description of series [9]: Cytotoxicity against african green monkey Vero cells. The format is cell-based. Conditions: chlorocebus sabaeus. The essentials:
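Vero 76 monolayers exposed to serial compound dilutions, run in parallel on the same 24-well plates as the plaque-reduction assays. CC50 is the concentration reducing viability of mock-infected cells by 50%.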

For series [10], the system named is Yellow fever virus. The series can be described thus: Antiviral activity against Yellow fever virus 17D infected in BHK cells assessed as protection from virus-induced cytopathogenicity after 3 to 4 days by MTT method. The format is functional, organism-based.
Series [11] relates to Vesicular stomatitis virus. The series can be described thus: Antiviral activity against VSV Indiana lab infected in african green monkey Vero cells after 2 days by plaque reduction assay. Format: functional, organism-based.
A short description of series [12]: Cytotoxicity against MDBK cells after 48 to 96 hrs by MTT assay. Format: cell-based, Bos taurus. As to conditions: cattle, MDBK cells. The essentials: as §2
Series [13] relates to Vaccinia virus. Put plainly: Antiviral activity against Vaccinia virus Elstree-Lister infected in african green monkey Vero cells after 3 days by plaque reduction assay. Format: functional, organism-based. Conditions: Orthopoxvirus vaccinia, 72 h.

Activity calls are given as the source filed them. No rule for the calls is given here. Where only a bound is given, the exact number is not on record here.

One may read the CC50 as the concentration giving 50% cytotoxicity. Broadly, the EC50 is the midpoint of the concentration-response curve. With `O=[N+]([O-])c1ccc(-c2nc3cc(C(F)(F)F)ccc3[nH]2)c([N+](=O)[O-])c1`, the CC50 at 96 h in series [1] is 9 µM. In addition, the EC50 in series [2] was over 25 µM; in series [3], over 25 µM; in series [4], over 16 µM; in [5], over 25 µM; in series [7] it was 9 µM; in [10], over 8 µM. Further, in series [13], the EC50 is over 25 µM. The CC50 in series [6] came to 8 µM; in [9], 25 µM; in series [12] it was 16 µM. The result in series [8] and in [11] was inactive.

For `COc1ccc(-c2nc3cc([N+](=O)[O-])ccc3[nH]2)c(OC)c1OC`, the 50% cytotoxic concentration (CC50) at 96 h in [1] is over 100 µM. Moreover, the EC50 in series [2], in series [3], in series [4], in [5], in series [7] and in [10] was over 100 µM throughout. Further, in series [13], the EC50 is over 100 µM. Further, the CC50 in series [6], in series [9] and in series [12] was over 100 µM in each case. Moreover, the outcome in series [8] and in series [11] was inactive.

`O=[N+]([O-])c1ccc(-c2nc3ccccc3[nH]2)c([N+](=O)[O-])c1` gave a CC50 at 96 h in [1] of 7 µM. Also, the EC50 is over 100 µM in series [2]; over 100 µM in [3]; over 20 µM in [4]; 25 µM in series [5]; 40 µM in [7]; over 100 µM in series [10]. For the same molecule, the EC50 in series [13] is over 100 µM. In addition, the CC50 in series [6] is over 100 µM; in [9], over 100 µM; in series [12] it was 20 µM. The outcome in series [8] and in series [11] was inactive.

Regarding `COc1ccc(-c2nc3cc(C(F)(F)F)ccc3[nH]2)c(OC)c1OC`, the midpoint of cytotoxicity in series [1], the CC50 at 96 h, lay at 93 µM. Further, the EC50 in series [2] is over 70 µM; in [3], 42 µM; in series [4], over 100 µM; in [5], over 70 µM; in series [7], 16 µM; in [10], over 32 µM. This molecule also gave an EC50 in series [13] of over 70 µM. In addition, the 50% cytotoxic concentration (CC50) in series [6] is 32 µM; in [9], 70 µM; in [12] it was over 100 µM. Further, the outcome in [8] and in series [11] was inactive.

As for `O=[N+]([O-])c1ccc(-c2nc3cc(C(F)(F)F)ccc3n2C23CC4CC(CC(C4)C2)C3)cc1`, the cytotoxic concentration (CC50) at 96 h in [1] was at least 100 µM. Besides, the half-maximal effective concentration (EC50) in series [2], in series [3], in [4], in series [5], in series [7] and in series [10] was over 100 µM throughout. Further, the EC50 in [13] was over 100 µM. The CC50 in series [6], in [9] and in [12] was over 100 µM each time. The outcome in series [8] and in series [11] was inactive.

`Fc1cccc(F)c1-c1nc2cc(C(F)(F)F)ccc2[nH]1` registered a CC50 at 96 h in series [1] of 100 µM. The EC50 is over 25 µM in [2]; over 25 µM in [3]; over 100 µM in series [4]; over 25 µM in series [5]; over 25 µM in [7]; over 100 µM in [10]. Moreover, in series [13], the EC50 is over 25 µM. Further, the figures for the CC50 in series [6], in series [9] and in series [12] were at least 100 µM, 25 µM and at least 100 µM, respectively. Further, the outcome in series [8] and in series [11] was inactive.

In series [1], `COc1ccc(-c2nc3cc(Cl)c(Cl)cc3[nH]2)c([N+](=O)[O-])c1` had a CC50 at 96 h of 2 µM. For the same molecule, the EC50 was over 80 µM in series [2]; over 80 µM in [3]; over 28 µM in series [4]; over 80 µM in series [5]; over 80 µM in series [7]; over 80 µM in series [10]. Further, the EC50 in series [13] is over 80 µM. For the same molecule, the CC50 in series [6] turned out to be 80 µM; in series [9], 80 µM; in [12], 28 µM. For the same molecule, the result in series [8] and in series [11] was inactive.

With `COc1ccc(-c2nc3cc(C(F)(F)F)ccc3[nH]2)cc1`, it took 2 µM to reach half-maximal cytotoxicity in [1] (CC50 at 96 h). In addition, the EC50 is over 15 µM in series [2]; over 15 µM in [3]; 1 µM in series [4]; over 15 µM in series [5]; 7 µM in [7]; over 100 µM in series [10]. Besides, the EC50 in [13] is over 15 µM. Further, the figures for the CC50 in [6], in series [9] and in [12] were over 100 µM, 15 µM and over 100 µM, respectively. For the same molecule, the result in series [8] and in series [11] was inactive.

`O=[N+]([O-])c1ccc(-c2nc3cc(C(F)(F)F)ccc3[nH]2)cc1`: the cytotoxic concentration (CC50) at 96 h in series [1] was determined as 6 µM. Further, the EC50 is over 45 µM in [2]; over 45 µM in series [3]; over 6 µM in series [4]; over 45 µM in [5]; 12 µM in [7]; over 18 µM in series [10]. This molecule also displayed an EC50 in series [13] of 4 µM. In addition, the CC50 in series [6] was 18 µM; in [9], 45 µM; in [12] it was 6 µM. Besides, the result in series [8] and in [11] was inactive.

As to `COc1ccc(-c2nc3cc(Cl)c(Cl)cc3[nH]2)cc1`, the midpoint of cytotoxicity in [1], the CC50 at 96 h, lay at 1 µM. In addition, the EC50 in [2] is over 30 µM; in series [3], over 30 µM; in [4], over 2.5 µM; in [5] it was 20 µM; in series [7], 10 µM; in series [10], over 18 µM. In addition, in series [13], the EC50 was over 30 µM. The CC50 was found to be 18 µM in [6], 30 µM in series [9] and 2.5 µM in series [12]. Further, the outcome in series [8] and in [11] was inactive.

`COc1ccc(-c2nc3cc(C(F)(F)F)ccc3[nH]2)c([N+](=O)[O-])c1` returned a CC50 at 96 h in series [1] of 85 µM. Further, the EC50 was over 20 µM in [2]; over 20 µM in series [3]; over 55 µM in series [4]; over 20 µM in [5]; over 20 µM in [7]; over 100 µM in series [10]. The molecule also registered an EC50 in series [13] of over 20 µM. Besides, the 50% cytotoxic concentration (CC50) in [6] amounted to 100 µM; in [9], 20 µM; in series [12], 55 µM. The result in series [8] and in series [11] was inactive.

Take `COc1ccc(-c2nc3cc(C(C)=O)ccc3[nH]2)c(OC)c1OC`: in series [1], the CC50 at 96 h is over 100 µM. Further, the EC50 was over 100 µM in series [2]; over 100 µM in series [3]; over 100 µM in series [4]; 40 µM in series [5]; over 100 µM in series [7]; over 100 µM in series [10]. In series [13], this molecule showed an EC50 of over 100 µM. Also, the CC50 in series [6], in [9] and in series [12] was over 100 µM in each case. Further, the result in [8] and in series [11] was inactive.

The record behind these values is ChEMBL document CHEMBL1156237, “Antiviral activity of benzimidazole derivatives. II. Antiviral activity of 2-phenylbenzimidazole derivatives” (Bioorg Med Chem, 2010).
